This is an account of results in ChEMBL document CHEMBL1154933, “2-Aminothiadiazole inhibitors of AKT1 as potential cancer therapeutics” (Bioorg Med Chem Lett, 2010).

A word on the IC50: it is the concentration needed to halve the response being measured. As usually defined, the clearance is the rate of elimination divided by the concentration. A high value points to a high capacity for elimination. For orientation: half-life means how long it takes for the measured level to halve. A low value points to rapid decline. A word on the EC50: it is the midpoint of the concentration-response curve. Lower therefore signals a more potent agent. The Cmax is the maximum level reached in the sampled fluid or tissue. As usually defined, the bioavailability is the share of a dose that reaches the circulation, judged against a reference dose that is usually intravenous.

Data set [1] addresses T1, RAC-alpha serine/threonine-protein kinase (Homo sapiens, UniProt P31749). Nature of the data set: Inhibition of AKT1 after 10 mins by [gamma33]ATP assay.
A short description of data set [2]: Inhibition of PKA.
The target in data set [3] is Cyclin-dependent kinase 2 (Homo sapiens, UniProt P24941). Description: Inhibition of CDK2.
Data set [4] is described as follows: Selectivity ratio of IC50 for CDK2 to IC50 for AKT1.
Data set [5] has as its target T1, RAC-alpha serine/threonine-protein kinase. Nature of the data set: Inhibition of human AKT1 in human U87MG cells assessed as PRAS40 phosphorylation after 1 hr by ELISA. The class given is cell-based, U-87MG ATCC. In a few lines:
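U87MG cells in 5% FBS medium were incubated with threefold serial dilutions of inhibitor for 1 h at 37 °C, then lysed. Phospho-PRAS40 (Thr246) was quantified by ELISA and normalized to total PRAS40. Mean ± SD where n ≥ 3.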
A general note: In an ELISA, binding on a coated surface is turned into a signal by an enzyme label.

For data set [6] the target is unchanged. Description: Inhibition of human AKT1 in human MDA-MB-468 cells assessed as phosphorylation-mediated nuclear translocation of GFP-tagged FKHRL1 by fluorescence microscopy. The format is cell-based. In outline: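 MDA-MB-468 cells stably expressing GFP-tagged FKHRL1 were treated with threefold serial dilutions of compound. Nuclear translocation of the fusion protein was scored by fluorescence microscopy. Mean ± SD where n ≥ 3, some values from a single run.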

Data set [7] in a line: Clearance in Sprague-Dawley rat at 1 mg/kg, iv. Set-up: dose 1 mg/kg, route intravenous. To be noted: in vivo. The class given is ADME, organism-based. In outline: (§1)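 Male Sprague-Dawley rats, n = 3, given a single iv dose in 100% DMSO, at 1 mg/kg or 2 mg/kg depending on compound. Clearance, half-life and steady-state volume of distribution were taken from plasma exposure after the iv dose.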

Data set [8] in a line: Half life in Sprague-Dawley rat at 1 mg/kg, iv. The class given is ADME, organism-based. Further details: dose 1 mg/kg, route intravenous. Particulars: in vivo. In outline: as §1
Data set [9] is described as follows: Volume of distribution at steady state in Sprague-Dawley rat at 1 mg/kg, iv. The format is ADME, organism-based. Further details: dose 1 mg/kg, route intravenous. To be noted: in vivo, read-out: Vdss. In outline: as §1
Data set [10] in a line: Cytotoxicity against human U87MG cells after 3 days by alamar blue staining. The class given is functional, cell-based, U-87MG ATCC. Particulars: U-87 MG, 72 h. In outline:
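U-87 glioblastoma cells seeded at 6000 cells/well and exposed to compound over a concentration series for 3 days. Viability read by alamarBlue staining, run in triplicate, and EC50 derived.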
In general terms: Resazurin is reduced to fluorescent resorufin, in cell work by metabolically active cells.

The nature of data set [11]: Clearance in Sprague-Dawley rat at 2 mg/kg, iv. The format is ADME, organism-based. Further details: dose 2 mg/kg, route intravenous. To be noted: in vivo. In outline: as §1
Data set [12] is described as follows: Half life in Sprague-Dawley rat at 2 mg/kg, iv. The class given is ADME, organism-based. Particulars: in vivo. Further details: dose 2 mg/kg, route intravenous. In outline: as §1
Data set [13] is described as follows: Volume of distribution at steady state in Sprague-Dawley rat at 2 mg/kg, iv. Further details: dose 2 mg/kg, route intravenous. The class given is ADME, organism-based. Particulars: in vivo, read-out: Vdss. In outline:
as §1

Data set [14] in a line: Cmax in Sprague-Dawley rat at 10 mg/kg, po. The format is ADME, organism-based. Set-up: dose 10 mg/kg, route oral. Particulars: in vivo. In a few lines:
(§2)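 Male Sprague-Dawley rats, n = 3, dosed orally at 10 mg/kg in 25% PEG 400/[…]. Cmax was taken from the oral exposure. Bioavailability was derived against the separate iv arm, which was 2 mg/kg in 100% DMSO.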

Data set [15] is described as follows: Oral bioavailability in Sprague-Dawley rat at 10 mg/kg. The class given is ADME, organism-based. Particulars: in vivo. In outline:
as §2

Data set [16] relates to Mus musculus. Description: Inhibition of HGF-stimulated AKT signaling pathway in BALB/c mouse liver assessed as reduction in phosphorylated FKHRL1 level ip dosed 1 hr before HGF challenge and measured after 5 mins by Western blot analysis. The format is functional, organism-based. In general terms: In western blotting, separated proteins are transferred to a membrane and probed.

The test system of data set [17] is Mus musculus. Description: Inhibition of HGF-stimulated AKT signaling pathway in BALB/c mouse liver assessed as reduction in phosphorylated FKHRL1 level at 30 mg/kg, ip dosed up to 6 hrs before HGF challenge and measured after 5 mins by Western blot analysis. The format is functional, organism-based. Further details: dose 30 mg/kg.
For data set [18], the target named is T2, Serine/threonine-protein kinase Sgk1 (Homo sapiens, UniProt O00141).
T2 sequence (O00141 whole entry): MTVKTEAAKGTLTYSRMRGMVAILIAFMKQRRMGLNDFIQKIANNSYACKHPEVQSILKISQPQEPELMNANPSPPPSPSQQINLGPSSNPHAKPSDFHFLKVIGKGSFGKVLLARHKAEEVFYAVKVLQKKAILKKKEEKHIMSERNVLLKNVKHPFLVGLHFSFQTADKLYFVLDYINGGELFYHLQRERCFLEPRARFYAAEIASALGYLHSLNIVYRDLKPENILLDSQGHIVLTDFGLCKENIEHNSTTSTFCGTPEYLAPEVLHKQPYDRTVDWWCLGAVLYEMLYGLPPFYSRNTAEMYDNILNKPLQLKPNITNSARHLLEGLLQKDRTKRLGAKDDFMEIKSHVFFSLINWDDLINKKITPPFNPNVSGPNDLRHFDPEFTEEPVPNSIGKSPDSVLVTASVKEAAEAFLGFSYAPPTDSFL
Description: Inhibition of SGK1.

Calls of active or inactive are those of the source. The calls are words filed in the database; no cut-off is given here. Some results are limits rather than exact numbers.

T1 sequence (P31749 whole entry): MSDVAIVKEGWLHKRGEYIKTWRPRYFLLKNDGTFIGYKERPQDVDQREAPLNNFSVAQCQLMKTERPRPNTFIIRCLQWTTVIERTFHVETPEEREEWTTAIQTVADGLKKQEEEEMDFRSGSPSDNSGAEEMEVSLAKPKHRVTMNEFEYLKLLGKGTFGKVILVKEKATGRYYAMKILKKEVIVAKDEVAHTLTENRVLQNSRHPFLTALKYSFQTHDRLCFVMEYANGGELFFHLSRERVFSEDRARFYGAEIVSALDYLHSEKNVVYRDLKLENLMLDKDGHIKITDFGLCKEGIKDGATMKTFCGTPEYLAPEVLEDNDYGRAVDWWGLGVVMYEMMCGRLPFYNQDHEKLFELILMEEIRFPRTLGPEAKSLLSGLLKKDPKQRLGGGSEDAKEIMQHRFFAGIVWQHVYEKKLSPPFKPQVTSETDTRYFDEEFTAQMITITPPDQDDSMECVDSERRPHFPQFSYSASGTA

Consider `N[C@H](CNc1nnc(-c2ccc3[nH]ncc3c2)s1)Cc1ccc(C(F)(F)F)cc1`, for which the IC50 amounted to 6 nM in data set [1]; 108 nM in data set [2]; 24 nM in [3]; 444 nM in data set [5]; 154 nM in data set [6]. The Ratio IC50 in data set [4] stood at 4. In data set [7], the clearance is 81.7 mL/min/kg. The molecule also had a half-life in data set [8] of 2.5 h. For the same molecule, the Vd in data set [9] amounted to 13.3 L/kg.

On to `Cc1n[nH]c2ccc(-c3nnc(NC[C@@H](N)Cc4cccc(C(F)(F)F)c4)s3)cc12`, for which the IC50 in [1] turned out to be 6.1 nM; in data set [2] it was 6.5 nM; in data set [3], 35 nM.

As for `N[C@H](CNc1nnc(-c2ccc3[nH]ncc3c2)s1)Cc1cccc(C(F)(F)F)c1`, the figures for the IC50 in data set [1] and in data set [2] were 25 nM and 117 nM, respectively.

As to `N[C@H](CNc1nnc(-c2ccc3[nH]ncc3c2)s1)Cc1ccc(Cl)cc1`, the figures for the IC50 in [1], in data set [2] and in [3] were 24 nM, 157 nM and 41 nM, respectively.

Take `Cc1n[nH]c2ccc(-c3nnc(NC[C@@H](N)Cc4ccc(Cl)cc4Cl)s3)cc12`: the IC50 in data set [1] amounted to 18 nM; in data set [2] it was 43 nM; in data set [3] it was 70 nM.

Regarding `N[C@H](CNc1nnc(-c2ccc3[nH]nc(-c4ccccc4)c3c2)s1)Cc1cccc(C(F)(F)F)c1`, the IC50 in data set [1] came to 413 nM; in data set [2] it was 368 nM; in data set [3], 79 nM.

As to `N[C@H](CNc1nnc(-c2ccc3[nH]ncc3c2)s1)Cc1ccc(F)cc1`, the IC50 in data set [1] was determined as 368 nM; in data set [2] it was 373 nM; in data set [3], 74 nM.

In the case of `N[C@H](CNc1nnc(-c2ccc3[nH]nc(C4CC4)c3c2)s1)Cc1ccc(C(F)(F)F)cc1`, the IC50 amounted to 181 nM in data set [1], 237 nM in data set [2] and 135 nM in [3].

For the molecule `Cc1n[nH]c2ccc(-c3nnc(NC[C@@H](N)Cc4ccc(Cl)cc4)s3)cc12`, the IC50 in [1] was 8.9 nM; in data set [2], 11 nM; in data set [3], 72 nM.

In the case of `Cc1n[nH]c2ccc(-c3nnc(NC[C@@H](N)Cc4ccc(C(F)(F)F)cc4)s3)cc12`, the IC50 in data set [1] was found to be 5.5 nM; in data set [2] it was 13 nM; in data set [3] it was 17 nM; in [5] it was 357 nM; in data set [6], 333 nM. In data set [7], this molecule showed a clearance of 46.7 mL/min/kg. In [8], this molecule showed a half-life of 4.1 h. Also, in data set [9], the Vd amounted to 13.7 L/kg.

As to `Cc1n[nH]c2ccc(-c3nnc(NC[C@H](N)Cc4ccccc4)s3)cc12`, the IC50 in [1] is > 2200 nM.

`Cc1n[nH]c2ccc(-c3nnc(NC[C@@H](N)Cc4ccc(F)c(F)c4)s3)cc12`: the IC50 in data set [1] worked out at 14 nM; in [2], 27 nM; in data set [3], 19 nM.

For the molecule `Cc1n[nH]c2ccc(-c3nnc(NC[C@@H](N)Cc4ccccc4C(F)(F)F)s3)cc12`, the IC50 was found to be 491 nM in [1], 247 nM in [2] and 198 nM in [3].

On to `Cc1n[nH]c2ccc(-c3nnc(NC[C@@H](N)Cc4ccccc4)s3)cc12`, for which the IC50 in data set [1] was 76 nM; in [2], 54 nM; in data set [3], 72 nM.

`N[C@H](CNc1nnc(-c2ccc3cnccc3c2)s1)Cc1ccc(C(F)(F)F)cc1`: the IC50 was 3 nM in data set [1]; 8 nM in data set [2]; 53 nM in data set [3]; 247 nM in data set [5]; 695 nM in data set [6]; 2200 nM in data set [18]. For the same molecule, the Ratio IC50 in data set [4] is 20. Further, in [10], it took 380 nM to reach a half-maximal effect (EC50). In [11], this molecule had a clearance of 25 mL/min/kg. The molecule also gave a half-life in [12] of 3.8 h. Besides, in data set [13], the Vd was 3.8 L/kg. The molecule also displayed a maximum concentration (Cmax) in [14] of 430 ng/mL. Also, the bioavailability in [15] is 20%. In addition, in the data set with Mus musculus [16], the inhibition result was “Dose-dependent effect”. Besides, in the data set on Mus musculus [17], the inhibition entry was “Active”.

Turning to `Cc1n[nH]c2ccc(-c3nnc(NC[C@@H](N)Cc4cccc(F)c4)s3)cc12`, the values for the IC50 in [1] and in data set [2] were 38 nM and 230 nM, respectively.

For `Cc1n[nH]c2ccc(-c3nnc(NC[C@@H](N)Cc4ccccc4Cl)s3)cc12`, the values for the IC50 in data set [1], in data set [2] and in data set [3] were 47 nM, 106 nM and 57 nM, respectively.

Regarding `Cc1cc2cc(-c3nnc(NC[C@@H](N)Cc4ccc(C(F)(F)F)cc4)s3)ccc2cn1`, the results for the IC50 in data set [1], in [2] and in [3] were 280 nM, 274 nM and 607 nM, respectively.

On to `Cc1n[nH]c2ccc(-c3nnc(NC[C@@H](N)Cc4ccccc4F)s3)cc12`, for which the IC50 is 198 nM in [1], 215 nM in [2] and 104 nM in [3].

For `N[C@H](CNc1nnc(-c2ccc3[nH]ncc3c2)s1)Cc1ccc(Cl)cc1Cl`, the results for the IC50 in [1], in [2] and in data set [3] were 40 nM, 158 nM and 323 nM, respectively. In addition, the Ratio IC50 in [4] came to 8.

Consider `Cc1n[nH]c2ccc(-c3nnc(NC[C@@H](N)Cc4cccc(Cl)c4)s3)cc12`, for which the IC50 in data set [1] was 19 nM; in data set [2], 15 nM; in data set [3], 17 nM.

With `CCc1n[nH]c2ccc(-c3nnc(NC[C@@H](N)Cc4ccccc4)s3)cc12`, the IC50 in data set [1] was 370 nM.
